The source made the active and inactive calls. The calls are words filed in the database; no cut-off is given here.
Experiments:
Fasciola hepatica [1] = test: Antiparasitic activity against Fasciola hepatica infected in rat assessed as reduction in worm burden at 50 mg/kg, po administered as single dose measured after 6 days post treatment; type: functional; parameters: scale not given: the % may be the effect or the level left
Method in brief: (§1)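 Rats harbouring adult F. hepatica, treated at 8–13 weeks post-infection with a single oral dose given as a suspension in 7% (v/v) Tween 80 and 3% (v/v) EtOH. Killed at day 6 post-treatment. Adult flukes recovered from bile ducts and livers. Worm burden reduction taken from mean total worm burdens of treated versus untreated control rats. Cures = rats cured/rats treated. Significance by Kruskal-Wallis test.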

Fasciola hepatica [2] = test: Antiparasitic activity against Fasciola hepatica infected in rat assessed as reduction in worm burden at 100 mg/kg, po administered as single dose measured after 6 days post treatment; type: functional; parameters: scale not given: the % may be the effect or the level left; method in brief: as §1
Fasciola hepatica [3] = test: Antiparasitic activity against Fasciola hepatica infected in rat assessed as cure rate at 100 mg/kg, po administered as single dose measured after 6 days post treatment; type: functional, organism-based; parameters: dose 100 mg/kg; method in brief: as §1
Fasciola hepatica [4] = test: Antiparasitic activity against Fasciola hepatica infected in rat assessed as cure rate at 50 mg/kg, po administered as single dose measured after 6 days post treatment; type: functional, organism-based; parameters: dose 50 mg/kg; method in brief: as §1
Fasciola hepatica [5] = test: Antiparasitic activity against Fasciola hepatica infected in rat assessed as reduction in worm burden at 25 mg/kg, po administered as single dose measured after 6 days post treatment; type: functional; parameters: scale not given: the % may be the effect or the level left; method in brief: as §1
Fasciola hepatica [6] = test: Antiparasitic activity against Fasciola hepatica infected in rat assessed as cure rate at 25 mg/kg, po administered as single dose measured after 6 days post treatment; type: functional, organism-based; parameters: dose 25 mg/kg; method in brief: as §1

Compound	Activity (Fasciola hepatica [1]) [%]	Activity (Fasciola hepatica [2]) [%]	Activity (Fasciola hepatica [3])	Activity (Fasciola hepatica [4])	Activity (Fasciola hepatica [5]) [%]	Activity (Fasciola hepatica [6])
O=C(O)C1CCC2(CC1)OOC1(CCCCC1)OO2	61	100	Active			
O=C(O)[C@H]1CC[C@]2(CC1)OO[C@]1(O2)C2CC3CC(C2)CC1C3		52	inactive			
C[C@H]1[C@H](OC(=O)CCC(=O)O)O[C@@H]2O[C@@]3(C)CC[C@H]4[C@H](C)CC[C@@H]1[C@@]24OO3 [ARTESUNATE]		30				
O=C(O)C[C@H]1CC[C@]2(CC1)COC1(CCCCC1)OO2		95				
O=C(O)[C@H]1CC[C@@]2(CC1)OOC1(CCCCC1)O2		26	inactive			
O=C(O)C[C@H]1CC[C@]2(CC1)OOC1(O2)C2CC3CC(C2)CC1C3 (some centres undefined)		100	Active			
O=C(O)c1ccc(C2CCC3(CC2)OOC2(O3)C3CC4CC(C3)CC2C4)cc1 (centres undefined)	19	100	Active	inactive		
O=C(O)C1CCC2(CC1)OOC1(OO2)C2CC3CC(C2)CC1C3 (centres undefined)	48	100	Active			
O=C(O)[C@H]1CC[C@]2(CC1)COC1(CCCCC1)OO2	71	100	Active	inactive		
O=C(O)CC1CCC2(CC1)OOC1(CCCCC1)OO2		29	inactive			
O=C(O)[C@H]1CC[C@]2(CC1)COC1(OO2)C2CC3CC(C2)CC1C3 (some centres undefined)		61				
O=C(O)c1ccc([C@H]2CC[C@]3(CC2)COC2(OO3)C3CC4CC(C3)CC2C4)cc1 (some centres undefined)	100	100	Active	Active	0	
O=C(O)c1ccc(C2CCC3(CC2)OOC2(OO3)C3CC4CC(C3)CC2C4)cc1 (centres undefined)		92				
O=C(O)CC1CCC2(CC1)OCC1(OO2)C2CC3CC(C2)CC1C3 (centres undefined)		0	inactive			
O=C(O)C[C@H]1CC[C@]2(CC1)COC1(OO2)C2CC3CC(C2)CC1C3 (some centres undefined)	100	100	Active	Active	88	
O=C(O)CC1CCC2(CC1)OOC1(OO2)C2CC3CC(C2)CC1C3 (centres undefined)	100	100	Active	Active	71	inactive
